Measured values as given in ChEMBL document CHEMBL1147575, “Novel inhibitors of fatty acid oxidation as potential metabolic modulators” (Bioorg Med Chem Lett, 2004).

Experiments:
[1] = species on record: Homo sapiens; experiment: Amount of parent compound remaining after incubation with human liver microsomes for 30 min.; format: functional
Method in brief: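 Human liver microsome (liver S-9) incubation for 30 min; read-out is percent of parent drug remaining.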

[2] = species on record: Rattus norvegicus; experiment: Inhibition of 1-14C]palmitoyl-CoA oxidation in rat heart mitochondria.; format: functional
Method in brief: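 Rat heart mitochondria; substrate 1-14[C]-palmitoyl-CoA, oxidation measured. Tested at 6 concentrations; IC50 from non-linear regression curve fit, mean of n=3. Run only for compounds giving ≥50% inhibition at 100 µM.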

[3] = Oral bioavailability in rat after oral administration at 11.2 mg/kg dose; format: ADME, organism-based; settings: in vivo
Method in brief: (§1)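 Rats dosed orally, single dose per compound (9.7–13 mg/kg). Preliminary PK: oral bioavailability (%F), AUC (ng·hr/mL) and t1/2 (h) derived; values are average of n=3.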

[4] = AUC in rat after oral administration at 11.2 mg/kg dose; format: ADME, organism-based; set-up: dose 11.2 mg/kg, route oral; settings: plasma; method in brief: as §1
[5] = Half life period in rat after oral administration at 11.2 mg/kg dose; format: ADME, organism-based; set-up: dose 11.2 mg/kg, route oral; settings: in vivo; method in brief: as §1
[6] = Oral bioavailability in rat after oral administration at 9.7 mg/kg dose; format: ADME, organism-based; settings: in vivo; method in brief: as §1
[7] = AUC in rat after oral administration at 9.7 mg/kg dose; format: ADME, organism-based; set-up: dose 9.7 mg/kg, route oral; settings: plasma; method in brief: as §1
[8] = Half life period in rat after oral administration at 9.7 mg/kg dose; format: ADME, organism-based; set-up: dose 9.7 mg/kg, route oral; settings: in vivo; method in brief: as §1
[9] = species on record: Rattus norvegicus; experiment: Inhibition of 1-14C]palmitoyl-CoA oxidation in rat heart mitochondria at 100 uM concentration; format: functional
Method in brief: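 Single-point screen at 100 µM: percent inhibition of 1-14[C]-palmitoyl-CoA oxidation in rat heart mitochondria. 95% confidence limits generally ±15% of the mean.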

[10] = Oral bioavailability in rat after oral administration at 13 mg/kg dose; format: ADME, organism-based; settings: in vivo; method in brief: as §1
[11] = Half life period in rat after oral administration at 13 mg/kg dose; format: ADME, organism-based; set-up: dose 13 mg/kg, route oral; settings: in vivo; method in brief: as §1
[12] = Area under curve in rat after oral administration at 13 mg/kg dose; format: ADME, organism-based; set-up: dose 13 mg/kg, route oral; settings: in vivo; method in brief: as §1
[13] = Oral bioavailability in rat after oral administration at 10.5 mg/kg dose; format: ADME, organism-based; settings: in vivo; method in brief: as §1
[14] = AUC in rat after oral administration at 10.5 mg/kg dose; format: ADME, organism-based; set-up: dose 10.5 mg/kg, route oral; settings: plasma; method in brief: as §1
[15] = Half life period in rat after oral administration at 10.5 mg/kg dose; format: ADME, organism-based; set-up: dose 10.5 mg/kg, route oral; settings: in vivo; method in brief: as §1

| SMILES | IC50 [2] [µM] | Remaining [1] [%] | inhibition [9] [%] | also measured |
| --- | --- | --- | --- | --- |
| Cc1nc2cc(OC[C@@H](O)CN3C(C)CN(CC(=O)Nc4c(C)cccc4C)CC3C)ccc2s1 (some centres undefined) | 2.5 | < 30 | – | – |
| Cc1nc2cc(OCC(O)CN3CCN(CC(=O)Nc4c(C)cccc4C)CC3)ccc2s1 (centres undefined) | 10 | 50 | 88 | bioavailability [10]: 45%; half-life [11]: 3 h; AUC [12]: 1260 ng·h/mL |
| Cc1nc2cc(OC[C@@H](O)CN3CCN(CC(=O)Nc4c(C)cccc4C)CC3)ccc2s1 | – | 35 | 47 | – |
| Cc1cccc(C)c1NC(=O)CN1CCN(CC(O)COc2ccc3ncsc3c2)CC1 (centres undefined) | – | – | 3 | – |
| Cc1nc2cc(OCCCN3CCN(CC(=O)Nc4c(C)cccc4C)CC3)ccc2s1 | – | < 30 | 38 | – |
| Cc1nc2cc(OC[C@H](O)CN3C[C@@H]4C[C@H]3CN4CC(=O)Nc3c(C)cccc3C)ccc2s1 | – | – | 26 | – |
| Cc1nc2ccc(OCC(O)CN3CCN(CC(=O)Nc4c(C)cccc4C)CC3)cc2s1 (centres undefined) | – | – | 3 | – |
| Cc1nc2cc(OC[C@H](O)CN3CCN(CC(=O)Nc4c(C)cccc4C)CC3(C)C)ccc2s1 | 0.11 | < 10 | – | bioavailability [13]: 13%; AUC [14]: 265 ng·h/mL; half-life [15]: 4.2 h |
| Cc1nc2cc(OCC(O)CN3CCN(CC(=O)Nc4c(C)cccc4C)CC3)ccc2o1 (centres undefined) | – | – | 34 | – |
| Cc1nc2cc(OC[C@H](O)CN3CC4CC3CN4CC(=O)Nc3c(C)cccc3C)ccc2s1 (some centres undefined) | – | – | 40 | – |

Further lines, with some results ahead:

| IC50 [2] [µM] | SMILES | Remaining [1] [%] | inhibition [9] [%] | also measured |
| --- | --- | --- | --- | --- |
| 0.07 | Cc1nc2cc(OC[C@H](O)CN3C(C)CN(CC(=O)Nc4c(C)cccc4C)CC3C)ccc2s1 (some centres undefined) | 21 | – | bioavailability [3]: 11%; AUC [4]: 128 ng·h/mL; half-life [5]: 3.5 h |
| 2 | Cc1nc2cc(OC[C@H](O)CN3CCN(CC(=O)Nc4c(C)cccc4C)C[C@H]3C)ccc2s1 | < 10 | – | – |
| 0.2 | Cc1nc2cc(OC[C@H](O)CN3CCN(CC(=O)Nc4c(C)cccc4C)C[C@@H]3C)ccc2s1 | < 10 | – | bioavailability [6]: 5%; AUC [7]: 278 ng·h/mL; half-life [8]: 6.2 h |
| 20 | CCCc1nc2cc(OCC(O)CN3CCN(CC(=O)Nc4c(C)cccc4C)CC3)ccc2s1 (centres undefined) | 15 | 70 | – |
| 4 | Cc1nc2cc(OC[C@H](O)CN3CCN(CC(=O)Nc4c(C)cccc4C)CC3)ccc2s1 | < 27 | – | – |
| 13 | CCc1nc2cc(OCC(O)CN3CCN(CC(=O)Nc4c(C)cccc4C)CC3)ccc2s1 (centres undefined) | 29 | 75 | – |
| 8 | Cc1cccc(C)c1NC(=O)CN1CCN(CC(O)COc2ccc3oc(-c4ccc(C(F)(F)F)cc4)nc3c2)CC1 (centres undefined) | 40 | 89 | – |
| 13 | Cc1cccc(C)c1NC(=O)CN1CCN(CC(O)COc2ccc3oc(-c4cccc(C(F)(F)F)c4)nc3c2)CC1 (centres undefined) | 6 | 82 | – |
| 0.023 | Cc1nc2cc(OC[C@H](O)CN3CC(C)N(CC(=O)Nc4c(C)cccc4C)CC3C)ccc2s1 (some centres undefined) | < 10 | – | – |
| 10 | Cc1nc2cc(OC[C@@H](O)CN3CCN(CC(=O)Nc4c(C)cccc4C)C[C@H]3C)ccc2s1 | < 10 | – | – |
| 0.45 | Cc1nc2cc(OCC(O)CN3CCN(CC(=O)Nc4c(C)cccc4C)CC3(C)C)ccc2s1 (centres undefined) | < 10 | – | – |
| 5 | Cc1nc2cc(OC[C@@H](O)CN3CCN(CC(=O)Nc4c(C)cccc4C)C[C@@H]3C)ccc2s1 | < 30 | – | – |
| 23 | Cc1cccc(C)c1NC(=O)CN1CCN(CC(O)COc2ccc3oc(-c4ccccc4)nc3c2)CC1 (centres undefined) | 15 | 70 | – |
